According to PMC3972320 (Kidney international, 2013):
Values belong to the molecule of their own block, whether it stands above or below them.

How the values were obtained:
[1] = 14C-TEA kinetic study in vivo; set-up: species or system mouse; conditions: single injection 10 μl/g BW
Outline: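 Male WT, Kl/+ and Tg-Kl mice (129sv background, 12–14 weeks, 30–40 g) got a single i.v. dose of 14C-tetraethylammonium (10 μl/g BW; 0.1 mCi/ml, specific activity 3.5 mCi/mmol). Blood and urine were sampled at 0, 30, 60 and 90 […] post injection, with radioactivity by liquid scintillation counting. AUC0-60 is given as mean ± SD of 3 experiments per genotype.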

OCT2 mRNA = OCT2 mRNA by qPCR in NRK cells transfected with human OCT2/V5; format: cell-based, rat; conditions: DSAL, NRK cells transfected with human OCT2/V5 and Klotho plasmid
human OCT2 [2] = format: cell-based
human OCT2 [3] = assay: Cell surface; format: cell-based; conditions: DSAL, OCT2/V5-transfected CHO cells
NRK cells [4] = assay: TUNEL staining of apoptotic NRK cells; format: cell-based, rat
Outline: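 NRK rat renal epithelial cells on glass coverslips were serum-starved overnight after confluence. […] Cells were PFA-fixed and TUNEL-stained with DAPI counterstain, then imaged by confocal microscopy. TUNEL-positive/DAPI-positive cells were counted in 5 fields at 40X, across 4 independent experiments.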

human OCT2 [5] = biological target: T1, human OCT2 (Homo sapiens, UniProt O15244); format: cell-based; conditions: β-glucuronidase 100μg/ml, sialidase 0.1 IU/ml, cimetidine 0.1 mM, added 16 hours prior to assay
T1 sequence (O15244 1-555): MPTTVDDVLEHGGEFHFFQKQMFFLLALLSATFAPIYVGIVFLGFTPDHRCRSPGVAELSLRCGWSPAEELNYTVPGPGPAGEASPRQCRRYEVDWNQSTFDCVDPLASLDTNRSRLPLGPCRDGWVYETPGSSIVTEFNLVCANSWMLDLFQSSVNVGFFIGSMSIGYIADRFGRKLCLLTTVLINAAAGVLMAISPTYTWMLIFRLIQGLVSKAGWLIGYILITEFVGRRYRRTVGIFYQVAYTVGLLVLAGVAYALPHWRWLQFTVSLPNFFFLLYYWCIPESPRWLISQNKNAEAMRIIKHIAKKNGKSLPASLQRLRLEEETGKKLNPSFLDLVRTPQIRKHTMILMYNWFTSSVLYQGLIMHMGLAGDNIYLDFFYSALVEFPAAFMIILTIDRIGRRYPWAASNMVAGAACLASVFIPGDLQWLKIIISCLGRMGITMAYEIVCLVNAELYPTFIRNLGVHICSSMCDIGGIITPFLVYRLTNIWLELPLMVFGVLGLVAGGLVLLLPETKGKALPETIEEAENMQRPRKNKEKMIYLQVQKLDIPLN

NRK cells [6] = assay: LDH release from NRK cells on Transwell plates; format: cell-based, rat
NRK cells [7] = assay: Oregon Green 488-labeled fluorescent cisplatin uptake by NRK cells; format: cell-based, rat
[8] = system: organic cation transporter (OCT); assay: 14C-TEA uptake by NRK cells; format: cell-based, rat; conditions: agent added after 14C-TEA
patients = conditions: among patients with AKI; cited from earlier work

- AUC0-60 of 14C-TEA, Blood 14C-TEA ([1]; Kl/+ mice): 4.13±0.12 (3) nmol/μl
- AUC0-60 of 14C-TEA, Blood 14C-TEA ([1]; Tg-Kl mice): 2.22±0.12 (3) nmol/μl
- AUC0-60 of 14C-TEA, Urine excretion rate 14C-TEA ([1]; Tg-Kl mice): 1.36±0.08 (3) pmol/mim
- AUC0-60 of 14C-TEA, Blood 14C-TEA ([1]; WT mice): 2.68±0.18 (3) nmol/μl
- AUC0-60 of 14C-TEA, Urine excretion rate 14C-TEA ([1]; WT mice): 2.08±0.08 (3) pmol/mim
SMILES: CC[N+](CC)(CC)CC [^14C-TEA, ^14C-tetraethylammonium]

- effect on the reduction of OCT2 protein by β-glucuronidase (human OCT2 [2]; DSAL 10 μM, CHO cells, immunocytochemistry and immunoblot): completely blocked
SMILES: O=C(O)[C@@H](O)[C@H]1OC(=O)[C@H](O)[C@H]1O [DSAL, D-Saccharic acid 1,4-lactone]
- effect on the reduction of rat oct2 mRNA induced by Klotho (OCT2 mRNA): did not abolish
- OCT2 protein expression by immunocytochemistry (human OCT2 [2]; CHO cells transfected with OCT2/V5, β-glucuronidase 100μg/ml, DSAL 10 μM alone): had no effect
- effect on Klotho-induced reduction of cell surface OCT2 (2 hours and 2 days) (human OCT2 [3]): blocked

- 14C-TEA uptake in OCT2-expressing CHO cells (human OCT2 [5]): reduced
SMILES: CN/C(=N/CCSCc1nc[nH]c1C)NC#N [cimetidine]
- OCT2 abundance in total cell membrane pool by immunoblot (human OCT2 [2]; CHO cells transfected with OCT2/V5, β-glucuronidase 100μg/ml, sialidase 0.1 IU/ml, cimetidine 0.1 mM): did not alter
- cisplatin-triggered apoptosis (TUNEL), basolateral co-incubation of agent (NRK cells [4]; Klotho or cimetidine basolateral): rescued
- LDH release induced by basolateral cisplatin, agent added into apical side (NRK cells [6]; cisplatin 0.1 mM basolateral, Klotho 0.4 nM or cimetidine 0.1 mM apical): not cimetidine decreased LDH release
- LDH release induced by basolateral cisplatin, basolateral co-incubation of agent (NRK cells [6]; cisplatin 0.1 mM, Klotho 0.4 nM or cimetidine 0.1 mM on basolateral side): significantly reduced LDH release
- fluorescent cisplatin uptake, agent added to apical side (NRK cells [7]; NRK cells, confocal imaging): not by either agent added to the apical side
- fluorescent cisplatin uptake, agent added to basolateral side (NRK cells [7]; NRK cells, confocal imaging): blocked
- inhibition of 14C-TEA uptake when 14C-TEA added to basolateral medium 20 minutes prior to agent [8]: inhibitory effect was absent

SMILES: N.N.[Cl][Pt][Cl] [cisplatin, cis-diammine-dichloroplatinum]
- patients with AKI still having elevated SCr 15 days after treatment (patients): 50%
- apoptosis (TUNEL) on cisplatin addition to basolateral medium (NRK cells [4]): triggers apoptosis
- side of entry of Oregon Green 488-labeled cisplatin into NRK cells (NRK cells [7]; Transwell, apical or basolateral addition): entered NRK cells solely from the basolateral side
